Experimental data as given in ChEMBL document CHEMBL3112398, “Qualification of LSP1-2111 as a Brain Penetrant Group III Metabotropic Glutamate Receptor Orthosteric Agonist” (ACS Med Chem Lett, 2014).
pIC50: −log10 of the molar value.

How the values were obtained:
Homo sapiens [1] = species: Homo sapiens; test: Selectivity for mGlu4 receptor (unknown origin) over mGlu8 receptor (unknown origin)
Homo sapiens [2] = species: Homo sapiens; test: Selectivity for mGlu4 receptor (unknown origin) over mGlu7 receptor (unknown origin)
Homo sapiens [3] = species: Homo sapiens; test: Selectivity for mGlu4 receptor (unknown origin) over mGlu6 receptor (unknown origin)
Brain [4] = test: Drug uptake in Sprague-Dawley rat brain at 10 mg/kg, sc after 6 hrs by quantitative microdialysis method; format: ADME, organism-based; design: dose 10 mg/kg, route subcutaneous; details: in vivo
Outline: (§1)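 Rats dosed SC at 10 mg/kg with drug in saline at pH 7.4; plasma, CSF and brain homogenate sampled over a 6 h time course (0.5–6 h), N = 4. Brain not perfused before homogenization. AUC0-6 computed from the concentration–time profiles.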

Brain [5] = test: Drug uptake in Sprague-Dawley rat brain at 10 mg/kg, sc after 4 hrs by quantitative microdialysis method; format: ADME, organism-based; design: dose 10 mg/kg, route subcutaneous; details: in vivo; outline: as §1
[6] = AUC (infinity) in Sprague-Dawley rat at 1 mg/kg, iv; format: ADME, organism-based; design: time infinity, dose 1 mg/kg, route intravenous; details: plasma
Outline: (§2)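 Plasma concentrations were followed over time. Pharmacokinetic parameters were derived by noncompartmental analysis and reported as means of N = 2 animals.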

Brain [7] = test: Drug uptake in Sprague-Dawley rat brain at 10 mg/kg, sc after 30 mins by quantitative microdialysis method; format: ADME, organism-based; design: dose 10 mg/kg, route subcutaneous; details: in vivo, 0.5 h; outline: as §1
[8] = Cmax in Sprague-Dawley rat at 10 mg/kg, po; format: ADME, organism-based; design: dose 10 mg/kg, route oral; details: in vivo
Outline: (§3)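 SD rats given IV (1 mg/kg) or oral (10 mg/kg) doses as a solution in saline buffered to pH 7.4, dose volume 5 mL/kg, N = 2. Plasma concentration–time profiles analysed by noncompartmental analysis; reported values are means.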

[9] = AUC (0 to 6 hrs) in Sprague-Dawley rat CSF at 10 mg/kg, sc by quantitative microdialysis method; format: ADME, organism-based; design: time < 6 hr, dose 10 mg/kg, route subcutaneous; outline: as §1
[10] = Drug uptake in Sprague-Dawley rat CSF at 10 mg/kg, sc after 6 hrs by quantitative microdialysis method; format: ADME, organism-based, Cerebrospinal fluid; design: dose 10 mg/kg, route subcutaneous; details: read-out: Drug uptake; outline: as §1
Brain [11] = test: AUC (0 to 6 hrs) in Sprague-Dawley rat brain at 10 mg/kg, sc by quantitative microdialysis method; format: ADME, organism-based; design: time < 6 hr, dose 10 mg/kg, route subcutaneous; details: in vivo; outline: as §1
[12] = AUC (0 to 6 hrs) in Sprague-Dawley rat plasma at 10 mg/kg, sc by quantitative microdialysis method; format: ADME, organism-based; design: time < 6 hr, dose 10 mg/kg, route subcutaneous; outline: as §1
Plasma [13] = test: Plasma concentration in Sprague-Dawley rat at 10 mg/kg, sc after 0.5 to 6 hrs by quantitative microdialysis method; format: ADME, organism-based; design: dose 10 mg/kg, route subcutaneous; details: in vivo; outline: as §1
[14] = Half life in Sprague-Dawley rat at 1 mg/kg, iv; format: ADME, organism-based; design: dose 1 mg/kg, route intravenous; details: in vivo; outline: as §3
[15] = Plasma clearance in Sprague-Dawley rat at 1 mg/kg, iv; format: ADME, organism-based; design: dose 1 mg/kg, route intravenous; outline: as §3
[16] = Half life in Sprague-Dawley rat plasma at 10 mg/kg, sc by quantitative microdialysis method; format: ADME, organism-based; design: dose 10 mg/kg, route subcutaneous; outline: as §1
[17] = Drug uptake in rat Sprague-Dawley ECF at 10 mg/kg, sc after 60 mins by quantitative microdialysis method; format: ADME, organism-based; design: dose 10 mg/kg, route subcutaneous; details: read-out: Drug uptake
Outline: (§4)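 Rat in vivo microdialysis with a MetaQuant probe at a low flow rate of 0.1 μL/min after SC doses of 10 or 30 mg/kg. Brain ECF dialysate and plasma concentrations followed over time. ECF values corrected for 96% in vivo probe recovery.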

[18] = Drug uptake in Sprague-Dawley rat ECF at 30 mg/kg, sc after 60 mins by quantitative microdialysis method; format: ADME, organism-based; design: dose 30 mg/kg, route subcutaneous; details: read-out: Drug uptake; outline: as §4
[19] = Plasma concentration in Sprague-Dawley rat at 30 mg/kg, sc after 60 mins by quantitative microdialysis method; format: ADME, organism-based; design: dose 30 mg/kg, route subcutaneous; outline: as §4
[20] = Plasma concentration in Sprague-Dawley rat at 10 mg/kg, sc after 60 mins by quantitative microdialysis method; format: ADME, organism-based; design: dose 10 mg/kg, route subcutaneous; outline: as §4
[21] = Volume of distribution at steady state in Sprague-Dawley rat at 1 mg/kg, iv; format: ADME, organism-based; design: dose 1 mg/kg, route intravenous; details: in vivo, read-out: Vdss; outline: as §3
[22] = Tmax in Sprague-Dawley rat at 10 mg/kg, po; format: ADME, organism-based; design: dose 10 mg/kg, route oral; details: in vivo; outline: as §3
[23] = AUC (infinity) in Sprague-Dawley rat at 10 mg/kg, po; format: ADME, organism-based; design: time infinity, dose 10 mg/kg, route oral; details: plasma; outline: as §2
Liver microsome [24] = test: Intrinsic clearance in human liver microsomes; format: ADME
hERG (KCNH2) = hERG (KCNH2) (Homo sapiens, UniProt Q12809); test: Inhibition of human ERG channel at 30 uM by ionworks assay
Liver microsome [25] = test: Intrinsic clearance in rat liver microsomes; format: ADME
[26] = Fraction unbound in mouse brain homogenates; format: ADME, tissue-based; details: brain homogenate
[27] = Fraction unbound in rat brain homogenates; format: ADME, tissue-based; details: brain homogenate
[28] = Fraction unbound in rat plasma; format: ADME, cell-free
[29] = Fraction unbound in mouse plasma; format: ADME, cell-free
[30] = Fraction unbound in human plasma; format: ADME, cell-free
MDR1 [31] = test: Apparent permeability from basolateral to apical side in MDCK cells expressing MDR1; format: ADME, cell-based, Canis lupus familiaris; details: dog
Outline: (§5)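 Bidirectional transport across MDCK/MDR1 monolayers, apparent permeability measured A→B and B→A. The B→A/A→B ratio is used as an indicator of P-gp substrate behaviour.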

MDR1 [32] = test: Apparent permeability from apical to basolateral side in MDCK cells expressing MDR1; format: ADME, cell-based, Canis lupus familiaris; details: dog; outline: as §5
[33] = Oral bioavailability in Sprague-Dawley rat at 10 mg/kg; format: ADME, organism-based; details: in vivo; outline: as §3
[34] = Passive apparent permeability of the compound by PAMPA; format: ADME
[35] = Kinetic aqueous solubility of the compound; format: physicochemical; details: buffer; read-out: Kinetic_solubility
Outline: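 Kinetic aqueous solubility determined in an assay developed and optimized for lipophilic compounds; detection limit 800 μM.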

[36] = Thermodynamic solubility of the compound at pH 7.4; format: physicochemical; details: buffer, read-out: Therm_solubility
[37] = Lipophilicity, log D of the compound at pH 7.4; format: physicochemical; details: buffer
[38] = biological target: Metabotropic glutamate receptor 4 (Homo sapiens, UniProt Q14833); test: Displacement of [3H]-L-AP4 from human mGlu4 receptor
HepG2 = test: Cytotoxicity against human HepG2 cells by luminescence assay; format: cell-based
[39] = Ratio of AUC (0 to 6 hrs) from CSF to plasma in Sprague-Dawley rat at 10 mg/kg, sc by quantitative microdialysis method; format: ADME, organism-based; design: dose 10 mg/kg, route subcutaneous
Outline: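 Rats given 10 mg/kg SC, formulated in saline at pH 7.4 (N = 4). Plasma, CSF and brain were sampled over a 6 h time course starting at 0.5 h. Brain was homogenized without perfusion, so capillary blood was retained. Ratios were calculated from AUC0-6 of CSF or brain homogenate versus plasma.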

[40] = Ratio of AUC (0 to 6 hrs) from brain to plasma in Sprague-Dawley rat at 10 mg/kg, sc by quantitative microdialysis method; format: ADME, organism-based; design: dose 10 mg/kg, route subcutaneous; details: in vivo
Plasma [41] = test: Maximum unbound concentration in Sprague-Dawley rat plasma at 10 mg/kg, sc after 0.5 hrs by quantitative microdialysis method; details: in vivo

Metabotropic glutamate receptor 4, sequence (Q14833 whole entry): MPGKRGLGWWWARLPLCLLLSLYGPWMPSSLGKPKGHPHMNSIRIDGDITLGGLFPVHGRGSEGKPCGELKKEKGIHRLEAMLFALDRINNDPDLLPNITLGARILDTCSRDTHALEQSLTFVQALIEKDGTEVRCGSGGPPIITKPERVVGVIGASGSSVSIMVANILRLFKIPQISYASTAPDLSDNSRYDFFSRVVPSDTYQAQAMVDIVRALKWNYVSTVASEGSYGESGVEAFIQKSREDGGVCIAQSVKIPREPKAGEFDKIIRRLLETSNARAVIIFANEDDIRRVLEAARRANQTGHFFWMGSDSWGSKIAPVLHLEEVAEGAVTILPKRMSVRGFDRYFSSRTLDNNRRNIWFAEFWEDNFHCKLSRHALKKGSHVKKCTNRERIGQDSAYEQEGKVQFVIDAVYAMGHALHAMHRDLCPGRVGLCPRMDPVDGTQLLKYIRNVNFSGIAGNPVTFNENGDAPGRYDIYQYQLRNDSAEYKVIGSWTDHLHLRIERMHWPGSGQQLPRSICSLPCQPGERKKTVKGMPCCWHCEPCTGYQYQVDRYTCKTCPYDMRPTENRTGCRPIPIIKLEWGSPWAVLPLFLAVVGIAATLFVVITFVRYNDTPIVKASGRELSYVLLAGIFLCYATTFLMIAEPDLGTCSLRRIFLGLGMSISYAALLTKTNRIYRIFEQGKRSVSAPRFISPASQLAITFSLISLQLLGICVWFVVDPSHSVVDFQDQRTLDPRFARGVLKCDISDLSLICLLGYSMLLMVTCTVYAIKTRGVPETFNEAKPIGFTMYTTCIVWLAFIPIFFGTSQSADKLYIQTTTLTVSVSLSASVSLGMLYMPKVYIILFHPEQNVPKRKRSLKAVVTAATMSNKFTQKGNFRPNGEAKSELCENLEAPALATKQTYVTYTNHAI
hERG (KCNH2), sequence (Q12809 whole entry): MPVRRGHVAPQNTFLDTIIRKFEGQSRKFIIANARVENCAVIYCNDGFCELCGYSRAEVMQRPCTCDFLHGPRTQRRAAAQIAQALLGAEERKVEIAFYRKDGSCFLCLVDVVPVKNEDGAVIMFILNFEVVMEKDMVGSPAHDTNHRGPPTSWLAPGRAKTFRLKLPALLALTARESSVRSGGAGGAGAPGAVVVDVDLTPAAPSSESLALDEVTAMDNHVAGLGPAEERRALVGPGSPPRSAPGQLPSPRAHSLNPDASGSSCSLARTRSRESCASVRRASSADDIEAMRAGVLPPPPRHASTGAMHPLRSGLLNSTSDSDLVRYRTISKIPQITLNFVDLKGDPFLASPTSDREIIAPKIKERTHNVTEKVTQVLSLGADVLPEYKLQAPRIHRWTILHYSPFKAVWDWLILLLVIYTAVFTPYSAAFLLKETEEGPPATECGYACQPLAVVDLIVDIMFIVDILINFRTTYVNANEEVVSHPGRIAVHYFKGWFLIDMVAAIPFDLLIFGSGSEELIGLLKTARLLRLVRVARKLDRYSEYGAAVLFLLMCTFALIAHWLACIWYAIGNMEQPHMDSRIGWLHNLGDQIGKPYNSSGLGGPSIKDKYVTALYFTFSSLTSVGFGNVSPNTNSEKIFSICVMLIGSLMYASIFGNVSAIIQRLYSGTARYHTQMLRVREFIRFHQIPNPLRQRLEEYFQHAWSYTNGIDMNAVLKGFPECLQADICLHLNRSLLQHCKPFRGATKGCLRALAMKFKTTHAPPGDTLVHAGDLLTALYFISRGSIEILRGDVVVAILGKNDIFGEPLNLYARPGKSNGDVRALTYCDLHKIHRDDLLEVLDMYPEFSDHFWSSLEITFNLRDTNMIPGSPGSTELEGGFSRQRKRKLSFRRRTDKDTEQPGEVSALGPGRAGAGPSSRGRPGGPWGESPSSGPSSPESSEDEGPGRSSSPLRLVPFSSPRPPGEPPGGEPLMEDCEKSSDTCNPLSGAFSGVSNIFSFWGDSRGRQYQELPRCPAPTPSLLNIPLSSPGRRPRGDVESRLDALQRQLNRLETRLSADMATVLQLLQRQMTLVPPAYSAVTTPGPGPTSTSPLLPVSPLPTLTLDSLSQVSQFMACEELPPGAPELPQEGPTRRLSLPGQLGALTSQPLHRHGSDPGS

N[C@@H](CCP(=O)(O)C(O)c1ccc(OCC(=O)O)cc1)C(=O)O (stereo partly specified)
Selectivity ratio (Homo sapiens [1]): 300
Selectivity ratio (Homo sapiens [2]): 100
Selectivity ratio (Homo sapiens [3]): 40

COc1cc(C(O)P(=O)(O)CC[C@H](N)C(=O)O)cc([N+](=O)[O-])c1O (mixture of isomers)
Drug uptake (Brain [4]): 0.4 µM
Drug uptake (Brain [5]): 0.08 µM
AUC(0-inf) [6]: 2800 ng·h/mL
Drug uptake (Brain [7]): 1 µM
Cmax [8]: 92 ng/mL
AUC(0-t) at 6 h [9]: 3500 ng·h/mL
concentration at 6 h [10]: 0.7 µM
AUC (Brain [11]): 0.7 µg·h/g
AUC(0-t) at 6 h [12]: 30000 ng·h/mL
Cp (Plasma [13]): 150 ng/mL
half-life [14]: 18 min
clearance [15]: 6.2 mL/min/kg
half-life [16]: 20 min
concentration at 1 h [17]: 1.8 µM
concentration at 1 h [18]: 9.8 µM
concentration at 1 h [19]: 114 µM
concentration at 1 h [20]: 31 µM
Vd [21]: 0.1 L/kg
Tmax [22]: 84 min
AUC(0-inf) [23]: 200 ng·h/mL
CLH (Liver microsome [24]): 0.1 L/min
inhibition at 30 µM (hERG (KCNH2)): 14%
CLH (Liver microsome [25]): 3.1 mL/min
fraction unbound [26]: > 0.99
fraction unbound [27]: > 0.99
fraction unbound [28]: > 0.99
fraction unbound [29]: > 0.99
fraction unbound [30]: 0.73
Papp B→A (MDR1 [31]): 0.5 ×10⁻⁶ cm/s
Papp A→B (MDR1 [32]): 0.2 ×10⁻⁶ cm/s
bioavailability [33]: 0.8%
Papp [34]: < 0.1 ×10⁻⁶ cm/s
solubility kinetic [35]: > 800 µM
solubility thermodynamic [36]: > 1800 µg/mL
logD [37]: -0.7
pIC50 [38]: 5.07
Activity (HepG2): Non-toxic
Ratio AUC [39]: 12%
Selectivity ratio (Homo sapiens [1]): 30
Selectivity ratio (Homo sapiens [2]): 25
Selectivity ratio (Homo sapiens [3]): 1
Ratio AUC [40]: 2.4%
Cp(f) (Plasma [41]): 55.2 µM
